Values after ≈ are worked out from the molar mass of the structure shown.
How the values were obtained:
Staphylococcus aureus [1] = experiment: microbe, parasite or virus in culture
Acinetobacter = experiment: Antibacterial activity against aminoglycoside-resistant Acinetobacter spp. expressing APH(3')-6 by broth microdilution method; assay type: functional
Summary of the method: (§1)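 Clinical aminoglycoside-resistant isolates were each carrying a single aminoglycoside-modifying enzyme. […] MICs were determined by CLSI broth microdilution.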

Staphylococcus aureus [2] = experiment: microbe, parasite or virus in culture; details: ATCC 29213
Acinetobacter baumannii [3] = experiment: Antibacterial activity against aminoglycoside-susceptible Acinetobacter baumannii by broth microdilution method; assay type: functional
Pseudomonas aeruginosa [4] = experiment: Antibacterial activity against Pseudomonas aeruginosa expressing mexXY operon by broth microdilution method; assay type: functional
Summary of the method: (§2)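 MICs were measured by broth microdilution following CLSI guidance. The strains formed a 25-strain screening panel with diverse aminoglycoside resistance mechanisms. The panel included Gram-negative and S. aureus strains carrying key aminoglycoside-modifying enzymes, strains with altered permeability or efflux, and an armA ribosomal methyltransferase strain.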

Pseudomonas aeruginosa [5] = experiment: Antibacterial activity against Pseudomonas aeruginosa expressing ANT(4')-2 by broth microdilution method; assay type: functional
Summary of the method: as §2

Escherichia coli [6] = experiment: Antibacterial activity against Escherichia coli ATCC 25922 by broth microdilution method; assay type: functional
Summary of the method: as §2

Escherichia coli [7] = experiment: Antibacterial activity against aminoglycoside-resistant Escherichia coli expressing armA methylase by broth microdilution method; assay type: functional
Summary of the method: as §2

[8] = test system: Acinetobacter calcoaceticus; experiment: Antibacterial activity against aminoglycoside-resistant Acinetobacter calcoaceticus expressing AAC(6')-1 by broth microdilution method; assay type: functional
Summary of the method: as §1

Pseudomonas aeruginosa [9] = experiment: Antibacterial activity against Pseudomonas aeruginosa expressing AAC(3)-1 by broth microdilution method; assay type: functional
Klebsiella pneumoniae = experiment: Antibacterial activity against Klebsiella pneumoniae ATCC 10031 by broth microdilution method; assay type: functional
Summary of the method: as §2

Pseudomonas aeruginosa [10] = experiment: Antibacterial activity against efflux pump deficient Pseudomonas aeruginosa by broth microdilution method; assay type: functional
Staphylococcus aureus [11] = experiment: Antibacterial activity against aminoglycoside-resistant Staphylococcus aureus expressing APH(2'') + AAC(6') by broth microdilution method; assay type: functional
Summary of the method: as §2

Pseudomonas aeruginosa [12] = experiment: Antibacterial activity against Pseudomonas aeruginosa expressing AAC(6')-2 by broth microdilution method; assay type: functional
Pseudomonas aeruginosa [13] = experiment: Antibacterial activity against wild type Pseudomonas aeruginosa expressing efflux pump by broth microdilution method; assay type: functional
Summary of the method: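 MIC was determined by CLSI broth microdilution, read in μg/ml. The strain came from a 25-strain screening panel with diverse aminoglycoside resistance mechanisms. The panel included strains with changes in permeability or efflux, key aminoglycoside-modifying enzymes and an armA methyltransferase strain.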

Serratia marcescens = experiment: Antibacterial activity against aminoglycoside-resistant Serratia marcescens expressing ANT(2''), AAC(6') by broth microdilution method; assay type: functional
Summary of the method: as §2

Providencia stuartii = experiment: Antibacterial activity against aminoglycoside-resistant Providencia stuartii expressing AAC(2')-1 by broth microdilution method
Pseudomonas aeruginosa [14] = experiment: Antibacterial activity against Pseudomonas aeruginosa ATCC 27853 by broth microdilution method; assay type: functional
Staphylococcus aureus [15] = experiment: microbe, parasite or virus in culture; remark: listed apart in the source
Escherichia coli [16] = experiment: Antibacterial activity against aminoglycoside-resistant Escherichia coli expressing ANT(2'')-1 by broth microdilution method; assay type: functional
Summary of the method: as §1

Escherichia coli [17] = experiment: Antibacterial activity against aminoglycoside-resistant Escherichia coli expressing AAC(3)-2 by broth microdilution method
Escherichia coli [18] = experiment: Antibacterial activity against aminoglycoside-resistant Escherichia coli expressing APH(3')-1b by broth microdilution method
Escherichia coli [19] = experiment: Antibacterial activity against aminoglycoside-resistant Escherichia coli expressing AAC(3)-IVa by broth microdilution method
Escherichia coli [20] = experiment: Antibacterial activity against aminoglycoside-resistant Escherichia coli expressing AAC(6')-1 by broth microdilution method
Acinetobacter baumannii [21] = experiment: Antibacterial activity against Acinetobacter baumannii ATCC 19606 by broth microdilution method; assay type: functional; details: ATCC 19606 = CIP 70.34 = JCM 6841
Summary of the method: as §2

CN[C@@H]1[C@@H](O)[C@@H](O[C@@H]2[C@@H](O)[C@H](O[C@H]3OC(CN)=CC[C@H]3N)[C@@H](N)C[C@H]2N)OC[C@]1(C)O [SISOMICIN] was tested, and the MIC (Staphylococcus aureus [1]) was 1 µg/mL (≈ 2.23 µM), the MIC (Acinetobacter) was 0.5 µg/mL (≈ 1.12 µM) and the MIC (Staphylococcus aureus [2]) was 0.5 µg/mL (≈ 1.12 µM). It also gave an MIC (Acinetobacter baumannii [3]) of 0.5 µg/mL (≈ 1.12 µM), an MIC (Pseudomonas aeruginosa [4]) of 1 µg/mL (≈ 2.23 µM) and an MIC (Pseudomonas aeruginosa [5]) of 1 µg/mL (≈ 2.23 µM). It also gave an MIC (Escherichia coli [6]) of 0.5 µg/mL (≈ 1.12 µM), an MIC (Escherichia coli [7]) of over 64 µg/mL and an MIC [8] of 32 µg/mL (≈ 71.5 µM). For the same molecule, the MIC (Pseudomonas aeruginosa [9]) was 32 µg/mL (≈ 71.5 µM), the MIC (Klebsiella pneumoniae) was 0.25 µg/mL (≈ 0.559 µM) and the MIC (Pseudomonas aeruginosa [10]) was 0.125 µg/mL (≈ 0.279 µM). The MIC (Staphylococcus aureus [11]) was over 64 µg/mL, the MIC (Pseudomonas aeruginosa [12]) was 32 µg/mL (≈ 71.5 µM) and the MIC (Pseudomonas aeruginosa [13]) was 1 µg/mL (≈ 2.23 µM). It also gave an MIC (Serratia marcescens) of 8 µg/mL (≈ 17.9 µM), an MIC (Providencia stuartii) of 64 µg/mL (≈ 143 µM) and an MIC (Pseudomonas aeruginosa [14]) of 0.5 µg/mL (≈ 1.12 µM). For the same molecule, the MIC (Staphylococcus aureus [15]) was 0.25 µg/mL (≈ 0.559 µM), the MIC (Escherichia coli [16]) was 64 µg/mL (≈ 143 µM) and the MIC (Escherichia coli [17]) was over 64 µg/mL. For the same molecule, the MIC (Escherichia coli [18]) was 0.25 µg/mL (≈ 0.559 µM), the MIC (Escherichia coli [19]) was 32 µg/mL (≈ 71.5 µM) and the MIC (Escherichia coli [20]) was 32 µg/mL (≈ 71.5 µM). The MIC (Acinetobacter baumannii [21]) was 8 µg/mL (≈ 17.9 µM).
